Assay results as given in ChEMBL document CHEMBL1142671, “Chiral DNA gyrase inhibitors. 3. Probing the chiral preference of the active site of DNA gyrase. Synthesis of 10-fluoro-6-methyl-6,7-dihydro-9-piperazinyl- 2H-benzo[a]quinolizin-20-one-3-carboxylic acid analogues” (J Med Chem, 2005).
pIC50: −log10 of the molar value. Converted amounts (≈) assume the structure as drawn.

Experiments:
Escherichia coli [1] = test: In vitro minimum inhibitory concentration against Escherichia coli SS was determined; assay type: functional
How it was run: (§1)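 Two-fold agar dilution series; MIC taken as the average of triplicate runs. Tested against intact Gram-positive and Gram-negative bacteria.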

Staphylococcus aureus = test: In vitro minimum inhibitory concentration against Staphylococcus aureus ATCC 6538P was determined; assay type: functional; how it was run: as §1
Micrococcus luteus = test: In vitro minimum inhibitory concentration against Micrococcus luteus 9341 was determined; assay type: functional; how it was run: as §1
[2] = In vitro minimum inhibitory concentration against […] faecium ATCC 8043 was determined; assay type: functional; how it was run: as §1
Nucleic Acid = test: In vitro inhibitory concentration against DNA gyrase from Micrococcus luteus […]; assay type: nucleic-acid assay
How it was run: (§2)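 Purified DNA gyrase, isolated from Escherichia coli H560 or Micrococcus luteus; IC50 in µg/mL, averaged over triplicate runs.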

Escherichia coli [3] = test: In vitro minimum inhibitory concentration against Escherichia coli Juhl was determined; assay type: functional; how it was run: as §1
Pseudomonas aeruginosa = test: In vitro minimum inhibitory concentration against Pseudomonas aeruginosa was determined; assay type: functional; how it was run: as §1
Escherichia coli [4] = test: In vitro minimum inhibitory concentration against Escherichia coli H560 was determined; assay type: functional; how it was run: as §1
Escherichia coli [5] = test: In vitro minimum inhibitory concentration against Escherichia coli KNK 437 was determined; assay type: functional; how it was run: as §1
DNA gyrase = DNA gyrase (Escherichia coli, UniProt P0AES4+P0AES6); test: In vitro inhibitory concentration against DNA gyrase from Escherichia coli H560; assay type: protein-complex assay; how it was run: as §2

Row | SMILES | MIC (Escherichia coli [1]) [µg/mL] | MIC (Staphylococcus aureus) [µg/mL] | MIC (Micrococcus luteus) [µg/mL] | MIC [2] [µg/mL] | IC50 (Nucleic Acid) [µg/mL] | MIC (Escherichia coli [3]) [µg/mL] | MIC (Pseudomonas aeruginosa) [µg/mL] | MIC (Escherichia coli [4]) [µg/mL] | MIC (Escherichia coli [5]) [µg/mL] | pIC50 (DNA gyrase)
1 | C[C@H]1Cc2ccccc2-c2cc(=O)c(C(=O)O)cn21 | 1.56 (≈ 6.11 µM) | 50 (≈ 196 µM) | > 100 | > 100 | > 250 | 25 (≈ 97.9 µM) | 50 (≈ 196 µM) | 25 (≈ 97.9 µM) | > 100 | 4.11
2 | O=C(O)c1cn(C2CC2)c2cc(N3CCNCC3)c(F)cc2c1=O [CIPROFLOXACIN] | 0.005 (≈ 0.0151 µM) | 0.2 (≈ 0.604 µM) | 1.56 (≈ 4.71 µM) | 0.78 (≈ 2.35 µM) |  |  | 0.05 (≈ 0.151 µM) |  |  | 
3 | CC1Cc2cc(N3CCNCC3)c(F)cc2-c2cc(=O)c(C(=O)O)cn21 (stereo not given) |  | 25 (≈ 70 µM) |  |  |  | 50 (≈ 140 µM) | 50 (≈ 140 µM) |  | 0.2 (≈ 0.56 µM) | 4.08
4 | C[C@@H]1Cc2ccccc2-c2cc(=O)c(C(=O)O)cn21 | 6.25 (≈ 24.5 µM) | 25 (≈ 97.9 µM) | 100 (≈ 392 µM) | > 100 | > 250 | 25 (≈ 97.9 µM) | 100 (≈ 392 µM) | 50 (≈ 196 µM) | > 100 | 3.90
